Measured values of several laboratories.
Compare with care: the assays were run in different laboratories.
Target: MAP/microtubule affinity-regulating kinase 4 (MARK4, Homo sapiens, UniProt Q96L34)
Observed: enzyme activity
Mode: inhibitor
One construct used (Q96L34 1-752): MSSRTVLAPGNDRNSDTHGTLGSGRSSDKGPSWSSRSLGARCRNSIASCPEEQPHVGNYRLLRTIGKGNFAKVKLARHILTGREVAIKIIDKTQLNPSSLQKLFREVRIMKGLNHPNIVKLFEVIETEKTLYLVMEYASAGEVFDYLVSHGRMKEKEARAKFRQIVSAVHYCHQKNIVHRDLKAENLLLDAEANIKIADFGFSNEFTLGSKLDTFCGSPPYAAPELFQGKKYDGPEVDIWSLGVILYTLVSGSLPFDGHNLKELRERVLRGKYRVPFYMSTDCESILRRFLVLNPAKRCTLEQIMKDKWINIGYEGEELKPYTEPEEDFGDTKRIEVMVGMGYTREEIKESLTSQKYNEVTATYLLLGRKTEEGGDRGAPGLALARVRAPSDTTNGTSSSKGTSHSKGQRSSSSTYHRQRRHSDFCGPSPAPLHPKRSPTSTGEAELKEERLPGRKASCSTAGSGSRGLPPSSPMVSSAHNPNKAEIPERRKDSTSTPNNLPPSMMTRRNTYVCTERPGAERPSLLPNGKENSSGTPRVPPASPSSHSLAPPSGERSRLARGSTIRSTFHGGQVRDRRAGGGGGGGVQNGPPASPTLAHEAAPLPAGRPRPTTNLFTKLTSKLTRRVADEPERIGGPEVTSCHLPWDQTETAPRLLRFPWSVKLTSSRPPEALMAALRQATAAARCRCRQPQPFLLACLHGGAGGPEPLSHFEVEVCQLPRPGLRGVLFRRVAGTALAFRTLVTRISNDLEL

Structure (SMILES)	method	tested at	remaining activity [%]
COc1cc(Cl)c(C(=O)N[C@@H](CN[C@H]2CC[C@@H](N)CC2)Cc2ccc(C#N)cc2)cc1-c1ccc(CN[C@H](C)c2ccc(C)cc2)o1		1 µM	91
Cc1nn(CC(F)(F)F)cc1Nc1ncc(C2CC2)c(NCCc2c[nH]cn2)n1	radiometric	1 µM	88
FC(F)c1nc2ccccc2n1-c1nc(N2CCOCC2)nc(N2CCOCC2)n1		10 µM	89
Brc1cnc(Nc2cccc(CN3CCOCC3)c2)nc1NCCc1c[nH]cn1	radiometric	1 µM	3
Cn1c(=O)n(-c2ccc(C(C)(C)C#N)cc2)c2c3cc(-c4cnc5ccccc5c4)ccc3ncc21		10 µM	81
CC(C)(C)c1nc(-c2cccc(NS(=O)(=O)c3c(F)cccc3F)c2F)c(-c2ccnc(N)n2)s1	radiometric	1 µM	84
Cc1sc(C(=O)NC2COC2)cc1-n1cc(NC(=O)Nc2c(F)cccc2Cl)cn1		10 µM	108
COc1cc(Nc2cnc(C#N)c(O[C@H](C)CN(C)C)n2)ncc1-c1cnn(C)c1	radiometric	1 µM	105
Cc1ccc(Nc2nccc(N(C)c3ccc4c(C)n(C)nc4c3)n2)cc1S(N)(=O)=O		0.5 µM	98
Cc1nn(CC(F)(F)F)cc1Nc1nccc(NCCCNC(=O)C2CCC2)n1	radiometric	1 µM	113
CC(C)(O)[C@H]1CC[C@H](Nc2ccc3ncc(-c4cccc(C(F)(F)F)c4)n3n2)CC1		1 µM	97.8
NS(=O)(=O)c1ccc(CNc2ccnc(Nc3cccc(NC(=O)N4CCCC4)c3)n2)cc1	radiometric	1 µM	99
O=C(Nc1cnn(-c2csc(C(=O)NC3COC3)c2)c1)Nc1c(F)cccc1Cl		5 µM	97.9
Cc1ccc(C(=O)Nc2ccc(CN3CCN(C)CC3)c(C(F)(F)F)c2)cc1C#Cc1cnc2cccnn12		23.5 nM	94
Cc1nn(CC(F)(F)F)cc1Nc1nccc(NCc2ccc(S(N)(=O)=O)cc2)n1	radiometric	1 µM	101
CC(C)(C)c1nc2c(s1)c1nc(N)ncc1c1ccc(NS(=O)(=O)c3c(F)cccc3F)c(F)c12	radiometric	1 µM	88
